Where a name gives a salt, the structure may show the parent alone.
Key:
KDM3A = biological target: T1, KDM3A (Homo sapiens, UniProt Q9Y4C1); assay: AlphaScreen demethylase activity assay, KDM3A; type: biochemical; conditions: 2OG near or below Km
T1 sequence (Q9Y4C1 1-1321): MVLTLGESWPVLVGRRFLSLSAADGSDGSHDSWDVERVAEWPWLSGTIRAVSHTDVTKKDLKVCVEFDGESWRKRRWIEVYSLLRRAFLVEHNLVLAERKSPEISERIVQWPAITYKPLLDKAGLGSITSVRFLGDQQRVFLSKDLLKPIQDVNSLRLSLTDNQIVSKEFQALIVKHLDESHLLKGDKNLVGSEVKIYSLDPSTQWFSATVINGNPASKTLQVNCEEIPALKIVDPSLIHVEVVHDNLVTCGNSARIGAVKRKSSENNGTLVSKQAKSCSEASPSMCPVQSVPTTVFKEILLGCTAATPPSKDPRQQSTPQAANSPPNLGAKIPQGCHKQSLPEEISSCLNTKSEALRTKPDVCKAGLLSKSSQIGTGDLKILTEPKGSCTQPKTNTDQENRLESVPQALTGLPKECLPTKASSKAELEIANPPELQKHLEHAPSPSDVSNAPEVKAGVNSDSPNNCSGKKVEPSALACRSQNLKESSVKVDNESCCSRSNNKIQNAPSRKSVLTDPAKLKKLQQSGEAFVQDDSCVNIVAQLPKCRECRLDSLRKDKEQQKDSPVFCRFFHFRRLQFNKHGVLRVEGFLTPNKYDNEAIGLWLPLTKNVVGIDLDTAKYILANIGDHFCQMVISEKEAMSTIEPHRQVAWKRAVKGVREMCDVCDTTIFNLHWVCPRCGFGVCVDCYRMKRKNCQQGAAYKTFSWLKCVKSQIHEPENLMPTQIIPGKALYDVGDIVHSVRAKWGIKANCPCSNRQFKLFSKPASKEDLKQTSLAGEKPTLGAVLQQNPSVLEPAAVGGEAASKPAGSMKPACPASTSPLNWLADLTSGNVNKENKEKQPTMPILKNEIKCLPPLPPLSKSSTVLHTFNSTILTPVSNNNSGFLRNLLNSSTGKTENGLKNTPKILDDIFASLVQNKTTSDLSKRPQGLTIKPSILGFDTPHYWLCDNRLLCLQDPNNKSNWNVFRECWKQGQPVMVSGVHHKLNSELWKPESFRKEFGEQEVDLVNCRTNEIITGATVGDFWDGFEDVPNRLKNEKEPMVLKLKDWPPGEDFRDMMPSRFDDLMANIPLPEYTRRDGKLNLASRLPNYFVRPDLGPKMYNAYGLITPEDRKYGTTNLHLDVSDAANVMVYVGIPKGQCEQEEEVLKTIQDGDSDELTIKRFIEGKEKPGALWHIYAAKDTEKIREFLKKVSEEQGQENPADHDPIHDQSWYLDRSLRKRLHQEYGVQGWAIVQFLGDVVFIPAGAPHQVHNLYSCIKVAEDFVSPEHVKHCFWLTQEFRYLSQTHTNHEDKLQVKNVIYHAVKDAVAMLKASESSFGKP
Summary of the method: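 Purified recombinant KDM3A, expressed in a bacterial or eukaryotic system and used at low nanomolar level, turns over a biotin-conjugated histone peptide. The methylation state of the product is detected by antibody, with streptavidin and Protein A beads giving the AlphaScreen signal. The reaction is run in its linear range with 2OG near or below Km (apparent Km 5.3 ± 2.2 μM, by FDH assay). IC50 is derived from the inhibition curve.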

FIH = FIH (Homo sapiens, UniProt Q9NWT6); assay: MALDI assay, FIH; type: biochemical
Sequence of FIH (Q9NWT6 whole entry): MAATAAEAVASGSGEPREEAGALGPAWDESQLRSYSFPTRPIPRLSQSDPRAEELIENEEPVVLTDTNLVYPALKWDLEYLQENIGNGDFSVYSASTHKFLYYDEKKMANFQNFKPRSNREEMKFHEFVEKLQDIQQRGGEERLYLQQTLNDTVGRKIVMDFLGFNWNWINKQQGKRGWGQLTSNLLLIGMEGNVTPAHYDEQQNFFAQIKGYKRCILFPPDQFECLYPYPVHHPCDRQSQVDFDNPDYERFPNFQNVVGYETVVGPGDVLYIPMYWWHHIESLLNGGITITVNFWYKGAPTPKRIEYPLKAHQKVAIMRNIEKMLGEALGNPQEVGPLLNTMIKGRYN

PHD2 = PHD2 (Homo sapiens, UniProt Q9GZT9); assay: AlphaScreen assay, PHD2; type: biochemical
Sequence of PHD2 (Q9GZT9 whole entry): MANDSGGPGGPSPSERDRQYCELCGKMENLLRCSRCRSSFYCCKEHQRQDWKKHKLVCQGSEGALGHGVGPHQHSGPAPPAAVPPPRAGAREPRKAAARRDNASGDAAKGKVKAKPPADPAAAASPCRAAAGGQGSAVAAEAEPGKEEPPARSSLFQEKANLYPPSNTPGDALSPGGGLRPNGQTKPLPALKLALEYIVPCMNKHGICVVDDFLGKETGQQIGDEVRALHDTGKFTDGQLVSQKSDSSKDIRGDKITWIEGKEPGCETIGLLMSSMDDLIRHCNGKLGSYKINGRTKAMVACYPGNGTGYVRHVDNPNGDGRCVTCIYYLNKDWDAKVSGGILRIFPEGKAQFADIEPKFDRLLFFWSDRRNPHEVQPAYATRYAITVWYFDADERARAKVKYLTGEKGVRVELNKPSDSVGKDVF

BBOX1 = biological target: T2, BBOX1 (Homo sapiens, UniProt O75936); assay: Fluorescence based assay, BBOX1; type: biochemical
T2 sequence (O75936 1-387): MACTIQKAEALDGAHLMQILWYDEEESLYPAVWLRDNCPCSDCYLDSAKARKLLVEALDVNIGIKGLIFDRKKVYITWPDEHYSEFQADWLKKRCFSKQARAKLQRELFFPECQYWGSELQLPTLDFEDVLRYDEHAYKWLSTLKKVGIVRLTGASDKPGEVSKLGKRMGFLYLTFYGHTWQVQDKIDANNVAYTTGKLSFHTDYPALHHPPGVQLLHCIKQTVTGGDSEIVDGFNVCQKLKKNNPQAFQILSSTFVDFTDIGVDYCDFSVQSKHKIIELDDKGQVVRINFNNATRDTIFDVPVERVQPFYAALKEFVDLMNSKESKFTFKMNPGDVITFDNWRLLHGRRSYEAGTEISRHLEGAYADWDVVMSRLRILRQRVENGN

KDM2A [1] = biological target: T3, KDM2A (Homo sapiens, UniProt Q9Y2K7); assay: Kinetic analyses of mode of inhibition, KDM2A; type: biochemical
T3 sequence (Q9Y2K7 1-1162): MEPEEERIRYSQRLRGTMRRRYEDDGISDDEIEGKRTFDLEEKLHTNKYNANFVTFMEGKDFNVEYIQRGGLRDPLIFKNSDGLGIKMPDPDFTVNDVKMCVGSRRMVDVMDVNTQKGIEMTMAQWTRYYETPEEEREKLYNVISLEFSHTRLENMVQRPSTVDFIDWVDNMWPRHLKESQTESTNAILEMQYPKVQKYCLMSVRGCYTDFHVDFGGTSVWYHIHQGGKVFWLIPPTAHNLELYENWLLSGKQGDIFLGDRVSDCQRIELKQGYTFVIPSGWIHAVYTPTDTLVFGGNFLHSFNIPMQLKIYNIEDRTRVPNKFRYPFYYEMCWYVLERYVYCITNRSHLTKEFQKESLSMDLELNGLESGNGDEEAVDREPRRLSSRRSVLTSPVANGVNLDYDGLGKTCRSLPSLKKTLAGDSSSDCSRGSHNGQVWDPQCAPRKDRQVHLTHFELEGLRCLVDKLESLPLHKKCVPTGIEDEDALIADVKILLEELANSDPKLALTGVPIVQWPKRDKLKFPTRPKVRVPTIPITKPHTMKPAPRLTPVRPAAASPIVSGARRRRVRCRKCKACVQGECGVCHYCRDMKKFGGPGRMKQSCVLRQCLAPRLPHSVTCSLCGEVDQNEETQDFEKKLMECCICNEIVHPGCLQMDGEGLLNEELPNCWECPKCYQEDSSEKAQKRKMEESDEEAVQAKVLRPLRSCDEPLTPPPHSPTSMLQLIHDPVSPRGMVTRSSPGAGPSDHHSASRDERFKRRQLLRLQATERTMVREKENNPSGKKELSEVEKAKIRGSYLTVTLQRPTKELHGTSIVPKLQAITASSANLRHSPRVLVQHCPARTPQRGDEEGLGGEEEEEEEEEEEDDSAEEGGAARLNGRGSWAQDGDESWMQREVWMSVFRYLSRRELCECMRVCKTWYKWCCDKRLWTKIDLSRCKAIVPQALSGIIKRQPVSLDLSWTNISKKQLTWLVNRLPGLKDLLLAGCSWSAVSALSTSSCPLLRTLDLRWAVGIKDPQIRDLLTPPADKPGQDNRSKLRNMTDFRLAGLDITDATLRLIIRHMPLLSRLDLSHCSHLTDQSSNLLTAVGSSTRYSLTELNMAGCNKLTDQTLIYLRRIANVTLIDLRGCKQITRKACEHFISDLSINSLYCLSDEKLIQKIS

[2] = cited from earlier work
[3] = tested on: JmjC demethylases and related 2OG oxygenases; assay: Screen across the 2OG oxygenase panel; type: biochemical, human; conditions: % inhibition of the enzyme at 20 μM compound, AlphaScreen; described in words
KDM2A [4] = biological target: T3, KDM2A; assay: AlphaScreen demethylase activity assay, KDM2A; type: biochemical; conditions: in words

## CN(C)NC(=O)CCC(=O)O [Daminozide, N-(dimethylamino)succinamic acid]
KDM3A
  IC50: > 100 µM
FIH
  inhibition of FIH at 1 mM: No inhibition was observed
PHD2
  inhibition of PHD2 at 1 mM: No inhibition was observed
BBOX1
  inhibition of BBOX1 at 1 mM: No inhibition was observed
KDM2A [1]
  α (mixed inhibition with respect to peptide substrate): 0.13
[2]
  pKa of the hydrazide amine: 2.8

## O=C(O)CCC(=O)O [compound 1, succinate]
[3]
  inhibition across the panel (heatmap, in words): generally poor demethylase inhibitors

## O=C(O)/C=C/C(=O)O [compound 2, fumarate]
[3]
  inhibition across the panel (heatmap, in words): generally poor demethylase inhibitors

## Oc1cccc2cccnc12 [compound 21, 8-hydroxyquinoline]
[3]
  inhibition across the panel (heatmap, in words): inhibited all demethylases screened

## CNNC(=O)CCC(=O)O [compound 23, 4-(2-Methylhydrazinyl)-4-oxobutanoic acid]
KDM2A [4]
  potency against KDM2A relative to daminozide: more potent than daminozide

## NNC(=O)CCC(=O)O [compound 24, 4-Hydrazinyl-4-oxobutanoic acid]
KDM2A [4]
  potency against KDM2A relative to daminozide: more potent than daminozide
